Assay results from different studies.
Each line is one published result; the experiments were not run side by side.
Target: Tyrosine-protein kinase CSK (CSK, Homo sapiens, UniProt P41240)

CO[C@@H]1[C@H](N(C)C(=O)c2ccccc2)C[C@H]2O[C@]1(C)n1c3ccccc3c3c4c(c5c6ccccc6n2c5c31)C(=O)NC4
inhibition (enzyme activity, inhibitor; 1 µM): 0%

CCCCC(=O)Nc1ccc(-c2ccc3ncn(CCC)c(=O)c3c2)cn1
remaining binding (binding, competition with immobilised ligand; 0.5 µM): 94%

CN1CCN(C(=O)c2ccc(NC(=O)Nc3ccc(N(C)c4ccnc(Nc5ccc(CS(C)(=O)=O)cc5)n4)cc3)cc2)CC1
remaining binding (binding, competition with immobilised ligand; 1 µM): 62%

C1=C/COCc2cc(ccc2OCCN2CCCC2)Nc2nccc(n2)-c2cccc(c2)COC/1
remaining signal (cell-free assay; 0.1 µM): 88%

COc1ccc2oc(-c3ccc4nc(N)oc4c3)c/c(=N\c3ccccc3NC(=O)CCN)c2c1
remaining signal (cell-free assay; 1 µM): 119%

CC#CC(=O)N1CCC[C@H]1c1nc(-c2ccc(C(=O)Nc3ccccn3)cc2)c2c(N)nccn12
inhibition (enzyme activity, inhibitor; 1 µM): 32%

Cc1ccc(NC(=O)c2ccnc(C(F)(F)F)c2)cc1-c1cc(OCCO)nc(N2CCOCC2)c1
remaining binding (binding, competition with immobilised ligand; 1 µM): 95%

C#Cc1cc(-c2cc(Nc3nc(N[C@@H](C)c4ccc(F)cn4)ncc3Cl)n[nH]2)ccc1C=O
inhibition (enzyme activity, inhibitor; 0.2 µM): 14%

Cc1cc(O)c(-c2ccc([C@@H](C)CN(C)C)cc2)c2c1[nH]c(=O)c1sccc12
inhibition (enzyme activity, inhibitor; 0.1 µM, lysate): 2.59%
